Source: ChEMBL document CHEMBL5329160, “Design, synthesis, and mechanistic study of 2-piperazineone-bearing peptidomimetics as novel HIV capsid modulators” (RSC Med Chem, 2023)

Experiments:
[1] = tested on: Human immunodeficiency virus 2; test: Antiviral activity against HIV-2 ROD infected in MT4 cells assessed as protection against virus induced cytotoxicity and measured after 5 days by MTT spectrophotometric assay; type: functional, organism-based; details: Human immunodeficiency virus 2, ROD, MT4, 120 h
[2] = Cytotoxicity against human MT4 cells assessed as reduction in cell viability after 5 days by MTT assay; type: toxicity, cell-based; details: time 5 day
[3] = tested on: Human immunodeficiency virus 1; test: Antiviral activity against HIV-1 IIIB infected in MT4 cells assessed as protection against virus induced cytotoxicity incubated for 5 days by MTT assay; type: functional, organism-based; details: Human immunodeficiency virus 1, IIIB, MT4, 120 h
[4] = Selectivity index, ratio of CC50 for human MT4 cells to EC50 for HIV-2 ROD infected in human MT4 cells; type: toxicity, cell-based; details: read-out: Ratio CC50/EC50
[5] = Selectivity index, ratio of CC50 for human MT4 cells to EC50 for HIV-1 IIIB infected in human MT4 cells; type: toxicity, cell-based; details: read-out: Ratio CC50/EC50
[6] = target: T1, Structural capsid protein (Human immunodeficiency virus 1, UniProt Q76129); test: Binding affinity to HIV-1 NL4-3 hexameric capsid protein by SPR analysis
How it was run: (§1)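 SPR binding isotherms averaged over 3 replicates, with error bars as SD.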

[7] = target: T1, Structural capsid protein; test: Binding affinity to HIV-1 NL4-3 monomeric capsid protein by SPR analysis; how it was run: as §1
[8] = target: Structural capsid protein (Human immunodeficiency virus 1) (UniProt Q76129); test: Ratio of Kd for HIV-1 NL4-3 monomeric capsid protein to Kd for HIV-1 NL4-3 hexameric capsid protein
[9] = target: Structural capsid protein (Human immunodeficiency virus 1) (UniProt Q76129); test: Binding affinity to HIV-1 NL4-3 hexameric capsid protein assessed as Koff by SPR analysis; details: filed as modulator
[10] = Metabolic stability in human liver assessed as intrinsic clearance at 1 uM preincubated for 10 mins followed by NADPH addition and measured after 60 mins; details: read-out: CLH

Structural capsid protein (Human immunodeficiency virus 1), sequence (Q76129 as listed by the source): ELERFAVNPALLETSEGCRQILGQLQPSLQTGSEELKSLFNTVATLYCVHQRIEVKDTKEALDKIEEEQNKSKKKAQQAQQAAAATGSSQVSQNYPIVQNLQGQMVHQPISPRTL
T1 sequence (Q76129 whole entry): as the sequence (Q76129 as listed by the source) above

Row | SMILES | EC50 [1] [µM] | CC50 at 120 h [2] [µM] | EC50 [3] [µM] | selectivity ratio [4] | selectivity ratio [5] | Kd [6] [µM] | Kd [7] [µM] | Ratio [8] | K [9] [s⁻¹] | CLint scaled at 1 µM [10] [mL/min/kg]
1 | COC(=O)c1ccc(C(=O)N2CCN(CC(=O)N[C@@H](Cc3cc(F)cc(F)c3)C(=O)N(C)c3ccc(OC)cc3)C(=O)C2)cc1 | 26 | 120 | 18 | 4.6 | 6.7 | – | – | – | – | –
2 | COc1ccc(N(C)C(=O)[C@H](Cc2cc(F)cc(F)c2)NC(=O)CN2CCN(C(=O)c3ccc(N)cc3)CC2=O)cc1 | 32 | > 220 | 18 | > 6.9 | > 12 | – | – | – | – | –
3 | COc1ccc(N(C)C(=O)[C@H](Cc2ccccc2)NC(=O)CN2CCN(C(=O)c3ccc(F)cc3)CC2=O)cc1 | 11 | 77 | > 77 | 7 | < 1 | – | – | – | – | –
4 | COc1ccc(N(C)C(=O)[C@H](Cc2ccccc2)NC(=O)CN2CCN(C(=O)c3ccc(Cl)cc3)CC2=O)cc1 | > 9 | 9 | > 8.9 | < 1 | < 1 | – | – | – | – | –
5 | COc1ccc(N(C)C(=O)[C@H](Cc2ccccc2)NC(=O)CN2CCN(C(=O)c3cccc(C(F)(F)F)c3)CC2=O)cc1 | > 6.7 | 6.7 | > 6.7 | < 1 | < 1 | – | – | – | – | –
6 | COc1ccc(N(C)C(=O)[C@H](Cc2cc(F)cc(F)c2)NC(=O)CN2CCN(C(=O)c3cccc(N)c3)CC2=O)cc1 | 16 | > 220 | 23 | > 14 | > 10 | – | – | – | – | –
7 | COc1ccc(N(C)C(=O)[C@H](Cc2cc(F)cc(F)c2)NC(=O)CN2CCN(C(=O)c3ccccc3F)CC2=O)cc1 | 5.3 | 140 | 22 | 26 | 6.4 | – | – | – | – | –
8 | COc1ccc(N(C)C(=O)[C@H](Cc2cc(F)cc(F)c2)NC(=O)CN2CCN(C(=O)c3ccc(Cl)cc3)CC2=O)cc1 | > 19 | 19 | > 19 | < 1 | < 1 | – | – | – | – | –
9 | COc1ccc(N(C)C(=O)[C@H](Cc2cc(F)cc(F)c2)NC(=O)CN2CCN(C(=O)c3ccc([N+](=O)[O-])cc3)CC2=O)cc1 | > 18 | 18 | > 18 | < 1 | < 1 | – | – | – | – | –
10 | COc1ccc(N(C)C(=O)[C@H](Cc2cc(F)cc(F)c2)NC(=O)CN2CCN(C(=O)c3ccc(C(F)(F)F)cc3)CC2=O)cc1 | > 18 | 18 | > 18 | < 1 | < 1 | – | – | – | – | –
11 | COc1ccc(N(C)C(=O)[C@H](Cc2ccccc2)NC(=O)CN2CCN(C(=O)c3ccc([N+](=O)[O-])cc3)CC2=O)cc1 | > 16 | 16 | > 16 | < 1 | < 1 | – | – | – | – | –
12 | COc1ccc(N(C)C(=O)[C@H](Cc2ccccc2)NC(=O)CN2CCN(C(=O)c3ccc(C)cc3)CC2=O)cc1 | 9.2 | 64 | 33 | 7 | 1.9 | – | – | – | – | –
13 | COc1ccc(N(C)C(=O)[C@H](Cc2ccccc2)NC(=O)CN2CCN(C(=O)c3ccccc3N)CC2=O)cc1 | 5.4 | 160 | 23 | 30 | 7 | – | – | – | – | –
14 | COc1ccc(N(C)C(=O)[C@H](Cc2ccccc2)NC(=O)CN2CCN(C(=O)c3ccc(N)cc3)CC2=O)cc1 | 28 | > 230 | 21 | > 8.2 | > 11 | – | – | – | – | –
15 | COC(=O)c1ccc(C(=O)N2CCN(CC(=O)N[C@@H](Cc3ccccc3)C(=O)N(C)c3ccc(OC)cc3)C(=O)C2)cc1 | 24 | 200 | > 190 | 8.3 | < 1 | – | – | – | – | –
16 | COc1ccc(C(=O)N2CCN(CC(=O)N[C@@H](Cc3cc(F)cc(F)c3)C(=O)N(C)c3ccc(OC)cc3)C(=O)C2)cc1 | 31 | 96 | 24 | 3.1 | 4 | – | – | – | – | –
17 | COc1ccc(N(C)C(=O)[C@H](Cc2cc(F)cc(F)c2)NC(=O)CN2CCN(C(=O)c3cccc(F)c3)CC2=O)cc1 | 13 | 99 | 25 | 7.6 | 4 | – | – | – | – | –
18 | COc1ccc(N(C)C(=O)[C@H](Cc2cc(F)cc(F)c2)NC(=O)CN2CCN(C(=O)c3cccc([N+](=O)[O-])c3)CC2=O)cc1 | > 47 | 47 | 34 | < 1 | 1.4 | – | – | – | – | –

Row | SMILES | EC50 [1] [µM] | CC50 at 120 h [2] [µM] | EC50 [3] [µM] | selectivity ratio [4] | selectivity ratio [5] | Kd [6] [µM] | Kd [7] [µM] | Ratio [8] | K [9] [s⁻¹] | CLint scaled at 1 µM [10] [mL/min/kg]
19 | COc1ccc(N(C)C(=O)[C@H](Cc2ccccc2)NC(=O)CN2CCN(C(=O)c3cccc(F)c3)CC2=O)cc1 | 4.6 | > 230 | 23 | > 50 | > 10 | – | – | – | – | –
20 | COc1ccc(N(C)C(=O)[C@H](Cc2ccccc2)NC(=O)CN2CCN(C(=O)c3ccccc3F)CC2=O)cc1 | 7.8 | 140 | 24 | 18 | 5.8 | – | – | – | – | –
21 | COc1ccc(N(C)C(=O)[C@H](Cc2ccccc2)NC(=O)CN2CCN(C(=O)c3ccccc3[N+](=O)[O-])CC2=O)cc1 | 2.5 | 180 | 22 | 72 | 8.2 | – | – | – | – | –
22 | COc1ccc(N(C)C(=O)[C@H](Cc2cc(F)cc(F)c2)NC(=O)CN2CCN(C(=O)c3ccc(C)cc3)CC2=O)cc1 | 35 | 74 | 32 | 2.1 | 2.3 | – | – | – | – | –
23 | COc1ccc(N(C)C(=O)[C@H](Cc2cc(F)cc(F)c2)NC(=O)CN2CCN(C(=O)c3cccc(C(F)(F)F)c3)CC2=O)cc1 | > 3.7 | 3.7 | > 3.7 | < 1 | < 1 | – | – | – | – | –
24 | COc1ccc(N(C)C(=O)[C@H](Cc2cc(F)cc(F)c2)NC(=O)CN2CCN(C(=O)c3ccccc3N)CC2=O)cc1 | 8.6 | 160 | 18 | 19 | 8.9 | – | – | – | – | –
25 | COc1ccc(N(C)C(=O)[C@H](Cc2cc(F)cc(F)c2)NC(=O)CN2CCN(C(=O)c3ccc(Br)cc3)CC2=O)cc1 | > 19 | 19 | > 19 | < 1 | < 1 | – | – | – | – | –
26 | COc1ccc(N(C)C(=O)[C@H](Cc2ccccc2)NC(=O)CN2CCN(C(=O)c3ccc(Br)cc3)CC2=O)cc1 | > 11 | 11 | > 11 | < 1 | < 1 | – | – | – | – | –
27 | COc1ccc(C(=O)N2CCN(CC(=O)N[C@@H](Cc3ccccc3)C(=O)N(C)c3ccc(OC)cc3)C(=O)C2)cc1 | 21 | 110 | 26 | 5.2 | 4.2 | – | – | – | – | –
28 | COc1ccc(N(C)C(=O)[C@H](Cc2ccccc2)NC(=O)CN2CCN(C(=O)c3ccc(C(F)(F)F)cc3)CC2=O)cc1 | ≥ 41 | 42 | ≥ 37 | – | – | – | – | – | – | –
29 | COc1ccc(N(C)C(=O)[C@H](Cc2ccccc2)NC(=O)CN2CCN(C(=O)c3ccccc3)CC2=O)cc1 | 3.6 | > 240 | 28 | > 67 | > 8.6 | – | – | – | – | –
30 | COc1ccc(N(C)C(=O)[C@H](Cc2cc(F)cc(F)c2)NC(=O)CN2CCN(C(=O)c3ccccc3C(F)(F)F)CC2=O)cc1 | 5 | 110 | 12 | 22 | 9.2 | 5.3 | 12 | 2.2 | 0.25 | –
31 | COc1ccc(N(C)C(=O)[C@H](Cc2ccccc2)NC(=O)CN2CCN(C(=O)c3ccccc3C(F)(F)F)CC2=O)cc1 | 2.9 | 130 | 21 | 45 | 6.2 | – | – | – | – | –
32 | COc1ccc(N(C)C(=O)[C@H](Cc2cc(F)cc(F)c2)NC(=O)CN2CCN(C(=O)c3ccccc3)CC2=O)cc1 | 12 | 110 | 25 | – | 4.4 | – | – | – | – | –
33 | COc1ccc(N(C)C(=O)[C@H](Cc2ccccc2)NC(=O)CN2CCN(C(=O)c3cccc(N)c3)CC2=O)cc1 | 27 | > 230 | ≥ 200 | > 8.5 | ≥ 1 | – | – | – | – | –
34 | COc1ccc(N(C)C(=O)[C@H](Cc2cc(F)cc(F)c2)NC(=O)CN2CCN(C(=O)c3ccc(F)cc3)CC2=O)cc1 | 21 | 77 | 20 | 3.7 | 3.8 | – | – | – | – | –
35 | O=C(O)Cc1ccccc1Nc1c(Cl)cccc1Cl [DICLOFENAC] | – | – | – | – | – | – | – | – | – | 3.3
36 | COc1ccc(N(C)C(=O)[C@H](Cc2ccccc2)NC(=O)CN2CCN(C(=O)c3cccc([N+](=O)[O-])c3)CC2=O)cc1 | > 24 | 24 | > 24 | < 1 | < 1 | – | – | – | – | –
